Data reported in ChEMBL document CHEMBL3286113, “New potent antibacterial oxazolidinone (MRX-I) with an improved class safety profile” (J Med Chem, 2014).
≈ marks a conversion by molar mass, not a printed value.

Legend:
[1] = AUC (0 to t) in male rat at 5 mg/kg, iv; format: ADME, organism-based; set-up: dose 5 mg/kg, route intravenous; conditions: plasma
How it was run: (§1)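 Rat PK by gender, with single oral doses of 5, 15 and 45 mg/kg and an iv dose of 5 mg/kg. Tmax, Cmax, T1/2 and AUC0−t were reported per gender.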

[2] = system: Canis familiaris; assay: Dose normalized Cmax in po dosed dog; format: ADME, organism-based, Canis lupus familiaris; conditions: in vivo
[3] = system: Rattus norvegicus; assay: Toxicity in female rat assessed as effect on lymphocyte count at 20 mg/kg/day, po bid administered for 4 weeks (reference value: 74.8%); format: organism-based; set-up: route oral; conditions: in vivo, 672 h
[4] = system: Enterococcus faecalis; assay: Antibacterial activity against vancomycin-sensitive Enterococcus faecalis ATCC 29212; format: functional
[5] = Tmax in female rat at 15 mg/kg, po; format: ADME, organism-based; set-up: dose 15 mg/kg, route oral; conditions: in vivo
How it was run: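 Male and female rats received single oral doses of 5, 15 or 45 mg/kg, with 5 mg/kg iv as a reference arm. Tmax was read from the plasma concentration–time profile for each gender.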

[6] = AUC (0 to infinity) in fasted human at 300 mg, po administered as single dose; format: ADME, organism-based; set-up: dose 300 mg, route oral, time infinity; conditions: plasma
How it was run: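 Single-dose, three-period Latin-square crossover in 12 healthy volunteers (6 of each gender). Each received single oral 300, 600 and 900 mg doses under fasting conditions, with a 1-week washout between doses. PK parameters, including AUC0−inf, came from a noncompartmental model.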

[7] = system: Rattus norvegicus; assay: Toxicity in female rat assessed as effect on reticulocyte count at 100 mg/kg/day, po bid administered for 4 weeks (reference value: 1.48%); format: organism-based; set-up: route oral; conditions: in vivo, 672 h
[8] = system: Staphylococcus aureus; assay: Antibacterial activity against methicillin-resistant Staphylococcus aureus by agar dilution method; format: functional
How it was run: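 MIC determined by agar dilution across S. aureus/MRSA isolates; MIC90 is the concentration inhibiting 90% of strains tested.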

[9] = Half life in female rat at 5 mg/kg, po; format: ADME, organism-based; set-up: dose 5 mg/kg, route oral; conditions: in vivo
[10] = Tmax in fasted human at 300 mg, po administered as single dose; format: ADME, organism-based; conditions: in vivo
How it was run: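 Randomized single-dose, three-period Latin-square crossover in 12 healthy volunteers (six per gender), fasting. Single oral doses of 300, 600 and 900 mg were separated by a 1-week washout. PK parameters were derived by noncompartmental analysis.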

[11] = system: Streptococcus pyogenes; assay: Antibacterial activity against Streptococcus pyogenes isolate 556; format: functional
[12] = Elimination half life in fasted human at 600 mg, po administered as single dose; format: ADME, organism-based; conditions: in vivo, read-out: beta t1/2 (converted)
How it was run: (§2)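 Healthy volunteers (12; six of each sex) in a three-period Latin-square crossover. Each received single oral doses of 300, 600 and 900 mg under fasting conditions, with a 1-week washout between doses. Parameters from a noncompartmental model.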

[13] = Cmax in male rat at 45 mg/kg, po; format: ADME, organism-based; set-up: dose 45 mg/kg, route oral; conditions: in vivo
[14] = system: Homo sapiens; assay: Drug uptake in human at 600 to 800 mg, po administered as single dose with meal measured on day 1 and day 15; format: ADME, organism-based; conditions: in vivo
How it was run: (§3)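 Randomized, double-blind, placebo-controlled multiple-dose study in 32 healthy subjects, half male and half female. Each dose was taken with a meal, at 600 or 800 mg, 28 doses over 15 days. A single dose on days 1 and 15 gave full PK; BID (Q12h) dosing ran on days 2–14.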

[15] = system: Staphylococcus aureus; assay: Antibacterial activity against Staphylococcus aureus measured after 10 serial passages; format: functional
[16] = system: Enterococcus faecalis; assay: Antibacterial activity against vancomycin-resistant Enterococcus faecalis isolate EFL 4041; format: functional
[17] = system: Staphylococcus aureus; assay: Antibacterial activity against methicillin-sensitive Staphylococcus aureus ATCC 29213 in mouse thigh infection model assessed as reduction of log10 CFU per thigh at 5 mg/kg, po; format: functional
How it was run: (§4)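 Mouse thigh infection with S. aureus ATCC29213 (MSSA), 10 animals per dosing group. Oral doses were 5, 10, 20, 40 and 80 mg/kg. The read-out was log CFU per thigh after treatment, and the reduction (ΔLogCFU/thigh) was reported.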

[18] = AUC (0 to t) in female rat at 15 mg/kg, po; format: ADME, organism-based; set-up: dose 15 mg/kg, route oral; conditions: plasma; how it was run: as §1
[19] = AUC (0 to 24 hrs) in human at 600 mg, po administered as single dose with meal measured on day 1; format: ADME, organism-based; set-up: time < 24 hr, dose 600 mg, route oral; conditions: plasma
How it was run: (§5)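 Randomized, double-blind, placebo-controlled multiple-dose study in 32 healthy subjects (half male, half female). Subjects took 28 oral doses of 600 or 800 mg over 15 days, each with a meal. A single dose was given on days 1 and 15 for full PK, and doses were given Q12h from day 2 to day 14. AUC0−24 was measured on days 1 and 15.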

[20] = Myelosuppression activity against human CD34-positive blood stem/progenitor cells assessed as growth inhibition after 9 to 10 days by CellTiter-Glo luminescent assay
[21] = system: Staphylococcus aureus; assay: Antibacterial activity against Staphylococcus aureus measured after 2 serial passages; format: functional
[22] = system: Staphylococcus aureus; assay: Antibacterial activity against methicillin-sensitive Staphylococcus aureus ATCC 29213 in mouse thigh infection model assessed as reduction of log10 CFU per thigh at 80 mg/kg, po; format: functional; how it was run: as §4
[23] = system: Streptococcus anginosus; assay: Antibacterial activity against Streptococcus anginosus; format: functional
[24] = system: Rattus norvegicus; assay: Toxicity in female rat assessed as effect on platelet count at 200 to 300 mg/kg/day, po bid administered for 4 weeks (reference value: 654.6 x 10^9/L); format: organism-based; set-up: route oral; conditions: in vivo, 672 h
[25] = Tmax in human at 800 mg, po administered as single dose with meal measured on day 15; format: ADME, organism-based; conditions: in vivo
How it was run: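 Randomized, double-blind, placebo-controlled multiple-dose study in 32 healthy subjects, half male and half female. Dosing was 600 or 800 mg orally with a meal, 28 doses over 15 days. A single dose was given on days 1 and 15 for full PK, with Q12h (BID) dosing on days 2−14.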

[26] = Cmax in fasted human at 900 mg, po administered as single dose; format: ADME, organism-based; set-up: dose 900 mg, route oral; conditions: in vivo; how it was run: as §2
[27] = organism: Rattus norvegicus; assay: Drug uptake in rat measured over 7 days; format: ADME, organism-based; conditions: in vivo, 168 h
[28] = system: Staphylococcus; assay: Antibacterial activity against beta-lactamase-negative Staphylococcus; format: functional
[29] = system: Enterococcus faecalis; assay: Antibacterial activity against vancomycin-sensitive Enterococcus faecalis ATCC 29212 in po dosed mouse systemic infection model; format: functional; conditions: ATCC 29212, po
[30] = Tmax in po dosed rat; format: ADME, organism-based; conditions: in vivo
[31] = AUC (0 to 24 hrs) in human at 800 mg, po administered as single dose with meal measured on day 1; format: ADME, organism-based; set-up: dose 800 mg, time < 24 hr, route oral; conditions: plasma; how it was run: as §5
[32] = system: Staphylococcus aureus; assay: Antibacterial activity against methicillin-resistant Staphylococcus aureus isolate 0605; format: functional
[33] = system: Staphylococcus aureus; assay: Antibacterial activity against methicillin-resistant Staphylococcus aureus; format: functional
[34] = system: Rattus norvegicus; assay: Toxicity in female rat assessed as effect on hematocrit level at 200 to 300 mg/kg/day, po bid administered for 4 weeks (reference value: 39.08%); format: organism-based; set-up: route oral; conditions: in vivo, 672 h
[35] = system: Staphylococcus aureus; assay: Antibacterial activity against Staphylococcus aureus; format: functional
[36] = target: Cytochrome P450 3A4 (Homo sapiens, UniProt P08684); assay: Inhibition of CYP3A4 (unknown origin) at 1 to 200 uM; format: ADME
Cytochrome P450 3A4, sequence (P08684 whole entry): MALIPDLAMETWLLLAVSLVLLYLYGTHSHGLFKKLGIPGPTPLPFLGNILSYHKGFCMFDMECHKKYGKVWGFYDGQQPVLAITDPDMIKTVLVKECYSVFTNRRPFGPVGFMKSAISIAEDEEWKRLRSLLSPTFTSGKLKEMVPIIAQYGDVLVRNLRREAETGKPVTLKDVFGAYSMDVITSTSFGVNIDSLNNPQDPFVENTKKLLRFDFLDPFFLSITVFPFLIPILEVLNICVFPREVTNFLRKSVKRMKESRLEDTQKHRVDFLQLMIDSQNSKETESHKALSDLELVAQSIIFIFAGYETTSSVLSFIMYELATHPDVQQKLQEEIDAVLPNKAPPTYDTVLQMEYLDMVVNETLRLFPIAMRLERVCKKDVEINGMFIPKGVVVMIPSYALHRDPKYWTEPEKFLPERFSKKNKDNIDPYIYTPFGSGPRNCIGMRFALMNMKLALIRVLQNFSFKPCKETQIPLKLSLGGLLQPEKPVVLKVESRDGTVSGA

[37] = Cmax in human at 600 mg, po administered as single dose with meal measured on day 15; format: ADME, organism-based; set-up: dose 600 mg, route oral; conditions: in vivo; how it was run: as §3
[38] = system: Canis familiaris; assay: Dose normalized AUC (0 to t) in po dosed dog; format: ADME, organism-based, Canis lupus familiaris; conditions: in vivo
[39] = system: Rattus norvegicus; assay: Toxicity in female rat assessed as effect on RBC count at 100 mg/kg/day, po bid administered for 4 weeks (reference value: 7.28 x 10^12/L); format: organism-based; set-up: route oral; conditions: in vivo, 672 h

O=C1C=CN(c2c(F)cc(N3C[C@H](CNc4ccon4)OC3=O)c(F)c2F)CC1 [CONTEZOLID]
AUC(0-t) [1]: 12900 ng·h/mL | Cmax/dose [2]: 259 ng/mL/(mg/kg) | Activity [3]: 83.4% | MIC [4]: 1 µg/mL (≈ 2.45 µM) | Tmax [5]: 1.17 h | AUC(0-inf) [6]: 29200 ng·h/mL | Activity [7]: 1.46% | MIC50 [8]: 0.5 µg/mL (≈ 1.22 µM) | MIC90 [8]: 0.5 µg/mL (≈ 1.22 µM) | half-life [9]: 2.07 h | Tmax [10]: 1.25 h | MIC [11]: 1 µg/mL (≈ 2.45 µM) | half-life [12]: 3.31 h | Cmax [13]: 27800 ng/mL | Drug uptake [14]: Not Active | MIC [15]: 4 µg/mL (≈ 9.8 µM) | MIC [16]: 1 µg/mL (≈ 2.45 µM) | deltalog10CFU [17]: 0.95 | AUC(0-t) [18]: 64700 ng·h/mL | AUC(0-t) at 24 h [19]: 68600 ng·h/mL | IC50 [20]: 15.7 µg/mL (≈ 38.4 µM) | MIC [21]: 2 µg/mL (≈ 4.9 µM) | deltalog10CFU [22]: 3.73 | MIC50 [23]: 0.5 µg/mL (≈ 1.22 µM) | MIC90 [23]: 1 µg/mL (≈ 2.45 µM) | Activity [24]: 464.2 ×10⁹ /L | Tmax [25]: 0.57 h | Cmax [26]: 15200 ng/mL | Drug uptake [27]: Not Active | MIC50 [28]: 0.5 µg/mL (≈ 1.22 µM) | MIC90 [28]: 0.5 µg/mL (≈ 1.22 µM) | ED50 [29]: 14.1 mg/kg | Tmax [30]: 0.5 h | AUC(0-t) at 24 h [31]: 91800 ng·h/mL | MIC [32]: 2 µg/mL (≈ 4.9 µM) | MIC90 [33]: 0.5 µg/mL (≈ 1.22 µM) | Activity [34]: 30.6% | MIC [35]: 2 µg/mL (≈ 4.9 µM) | inhibition (INH) [36]: Not Active | Cmax [37]: 20600 ng/mL | AUCt/dose [38]: 1664 ng·h/mL/mg/kg | Activity [39]: 6.67 ×10¹² /L
